Assay results reported in ChEMBL document CHEMBL3351736, “A promising camptothecin derivative: Semisynthesis, antitumor activity and intestinal permeability” (Eur J Med Chem, 2014).
Calls of active or inactive are those of the source. The calls are words filed in the database; no cut-off is given here.

Tests used:
HeLa [1] = assay: Cytotoxicity against human HeLa cells after 24 hrs by MTT assay; format: functional, cell-based
In short: (§1)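 Cells seeded at 25000 per well and held 24 h at 37 °C in 5% CO2. Medium was then renewed and compounds added at increasing concentrations (DMSO 0.1%, or water for topotecan) for 24 h. MTT solution (5 mg/mL) was added for 3 h at 37 °C, then absorbance read at 570 nm, corrected at 630 nm. IC50 in µM.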

[2] = Cytotoxicity against human Caco2 cells after 24 hrs by MTT assay; format: functional, cell-based; details: Caco-2, 24 h
A-375 [3] = assay: Cytotoxicity against human A375 cells after 24 hrs by MTT assay; format: functional, cell-based; details: A-375, 24 h; in short: as §1
Jurkat = assay: Cytotoxicity against human Jurkat cells after 24 hrs by MTT assay; format: functional, cell-based; in short: as §1
MDA-MB-231 [4] = assay: Cytotoxicity against human MDA-MB-231 cells after 24 hrs by MTT assay; format: functional, cell-based; details: MDA-MB-231, 24 h; in short: as §1
Caco-2 [5] = assay: Induction of apoptosis in human Caco2 cells assessed as vital cells at 0.05 uM after 24 hrs by Annexin V/propidium iodide staining-based flow cytometric analysis (reference value: 96.67 +/- 1.02%); format: functional
Caco-2 [6] = assay: Induction of apoptosis in human Caco2 cells assessed as vital cells at 0.5 uM after 24 hrs by Annexin V/propidium iodide staining-based flow cytometric analysis (reference value: 96.67 +/- 1.02%); format: functional
Caco-2 [7] = assay: Induction of apoptosis in human Caco2 cells assessed as vital cells at 0.05 uM after 48 hrs by Annexin V/propidium iodide staining-based flow cytometric analysis (reference value: 96.67 +/- 1.02%); format: functional
Caco-2 [8] = assay: Induction of apoptosis in human Caco2 cells assessed as vital cells at 0.5 uM after 48 hrs by Annexin V/propidium iodide staining-based flow cytometric analysis (reference value: 96.67 +/- 1.02%); format: functional
Caco-2 [9] = assay: Induction of apoptosis in human Caco2 cells assessed as early apoptotic cells at 0.05 uM after 24 hrs by Annexin V/propidium iodide staining-based flow cytometric analysis (reference value: 0.72 +/- 0.03%); format: functional
Caco-2 [10] = assay: Induction of apoptosis in human Caco2 cells assessed as early apoptotic cells at 0.5 uM after 24 hrs by Annexin V/propidium iodide staining-based flow cytometric analysis (reference value: 0.72 +/- 0.03%); format: functional
Caco-2 [11] = assay: Induction of apoptosis in human Caco2 cells assessed as early apoptotic cells at 0.05 uM after 48 hrs by Annexin V/propidium iodide staining-based flow cytometric analysis (reference value: 0.72 +/- 0.03%); format: functional
Caco-2 [12] = assay: Induction of apoptosis in human Caco2 cells assessed as early apoptotic cells at 0.5 uM after 48 hrs by Annexin V/propidium iodide staining-based flow cytometric analysis (reference value: 0.72 +/- 0.03%); format: functional
Caco-2 [13] = assay: Induction of apoptosis in human Caco2 cells assessed as late apoptotic cells at 0.05 uM after 24 hrs by Annexin V/propidium iodide staining-based flow cytometric analysis (reference value: 2.20 +/- 0.77%); format: functional
Caco-2 [14] = assay: Induction of apoptosis in human Caco2 cells assessed as late apoptotic cells at 0.5 uM after 24 hrs by Annexin V/propidium iodide staining-based flow cytometric analysis (reference value: 2.20 +/- 0.77%); format: functional
Caco-2 [15] = assay: Induction of apoptosis in human Caco2 cells assessed as late apoptotic cells at 0.05 uM after 48 hrs by Annexin V/propidium iodide staining-based flow cytometric analysis (reference value: 2.20 +/- 0.77%); format: functional
Caco-2 [16] = assay: Induction of apoptosis in human Caco2 cells assessed as late apoptotic cells at 0.5 uM after 48 hrs by Annexin V/propidium iodide staining-based flow cytometric analysis (reference value: 2.20 +/- 0.77%); format: functional
Caco-2 [17] = assay: Induction of apoptosis in human Caco2 cells assessed as necrotic cells at 0.05 uM after 24 hrs by Annexin V/propidium iodide staining-based flow cytometric analysis (reference value: 0.41 +/- 0.02%); format: functional
Caco-2 [18] = assay: Induction of apoptosis in human Caco2 cells assessed as necrotic cells at 0.5 uM after 24 hrs by Annexin V/propidium iodide staining-based flow cytometric analysis (reference value: 0.41 +/- 0.02%); format: functional
Caco-2 [19] = assay: Induction of apoptosis in human Caco2 cells assessed as necrotic cells at 0.05 uM after 48 hrs by Annexin V/propidium iodide staining-based flow cytometric analysis (reference value: 0.41 +/- 0.02%); format: functional
Caco-2 [20] = assay: Induction of apoptosis in human Caco2 cells assessed as necrotic cells at 0.5 uM after 48 hrs by Annexin V/propidium iodide staining-based flow cytometric analysis (reference value: 0.41 +/- 0.02%); format: functional
A-375 [21] = assay: Induction of apoptosis in human A375 cells assessed as inhibition of DNA synthesis at 0.8 to 1.6 uM after 24 hrs by BrdU staining-based ELISA; format: functional, cell-based
In short: (§2)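 BrdU colorimetric cell proliferation ELISA. Cells seeded at 25,000 per well, compounds added 24 h after seeding and incubated 24 h. Cells fixed and the immunoassay run per kit. Absorbance read at 370-492 nm over 3 intervals of 5 min; absorbance difference proportional to BrdU incorporation. Mean of three separate experiments in triplicate, compared with untreated control.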

HeLa [22] = assay: Induction of apoptosis in human HeLa cells assessed as inhibition of DNA synthesis at 0.8 to 1.6 uM after 24 hrs by BrdU staining-based ELISA; format: functional, cell-based; in short: as §2
MDA-MB-231 [23] = assay: Induction of apoptosis in human MDA-MB-231 cells assessed as inhibition of DNA synthesis at 0.8 to 1.6 uM after 24 hrs by BrdU staining-based ELISA; format: functional, cell-based; in short: as §2
A-375 [24] = assay: Induction of apoptosis in human A375 cells assessed as p53 phosphorylation at Ser15 by Western blotting analysis; format: functional, cell-based
In short: (§3)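 Cells treated 24 h. About 10^6 cells lysed on ice 15 min in Hepes pH 7.4/Triton X-100 buffer with phosphatase and protease inhibitors, then spun 13,000 × g. 30 µg protein run on 12% SDS-PAGE and blotted to nitrocellulose. Primary anti-phospho-p53 (Ser15) and anti-p53 at 1:1000 for 2 h at room temperature, then HRP secondary and ECL densitometry. Results referred to untreated control.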

HeLa [25] = assay: Induction of apoptosis in human HeLa cells assessed as p53 phosphorylation at Ser15 by Western blotting analysis; format: functional, cell-based; in short: as §3
MDA-MB-231 [26] = assay: Induction of apoptosis in human MDA-MB-231 cells assessed as p53 phosphorylation at Ser15 by Western blotting analysis; format: functional, cell-based; in short: as §3
[27] = Effective permeability from apical to basolateral side in human Caco2 cells at 50 uM after 15 to 90 mins by HPLC analysis; format: ADME, cell-based; details: Caco-2, read-out: Peff
In short: (§4)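 Caco-2 monolayers grown 19-22 days on polycarbonate transwell inserts (4.2 cm², 0.4 µm pore) at 37 °C, 5% CO2; TEER checked before and after each run. Compound added to donor side at 37 °C, 50 rpm. Receiver sampled at 15, 30, 60 and 90 min; donor sampled at start and end. HPLC analysis. Sodium azide, when used, placed on both sides. Three independent experiments.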

[28] = Effective permeability from basolateral to apical side in human Caco2 cells at 50 uM after 15 to 90 mins by HPLC analysis; format: ADME, cell-based; details: Caco-2, read-out: Peff; in short: as §4
[29] = Effective permeability from apical to basolateral side in human Caco2 cells at 50 uM after 15 to 90 mins by HPLC analysis in presence of sodium azide; format: ADME, cell-based; details: Caco-2, with sodium azide, read-out: Peff; in short: as §4
[30] = Effective permeability from basolateral to apical side in human Caco2 cells at 50 uM after 15 to 90 mins by HPLC analysis in presence of sodium azide; format: ADME, cell-based; details: Caco-2, with sodium azide, read-out: Peff; in short: as §4
[31] = Permeability from apical to basolateral side in human Caco2 cells at 5 to 50 uM after 15 to 90 mins by HPLC analysis; format: ADME, cell-based; details: caco-2, 50 µM; in short: as §4
[32] = Permeability from basolateral to apical side in human Caco2 cells at 5 to 50 uM after 15 to 90 mins by HPLC analysis; format: ADME, cell-based; details: caco-2, 50 µM; in short: as §4
Homo sapiens = species on record: Homo sapiens; assay: Activity at Pgp transporter (unknown origin)
[33] = Effective permeability in Wistar rat small intestine at 50 uM measured after 5 mins in every 5 min interval up to 30 mins; format: ADME, tissue-based; details: not told, read-out: Peff
In short: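 In situ intestinal perfusion in male Wistar rats fasted 2 h with water allowed. Anaesthesia with diazepam (1.67 mg/kg), ketamine (50 mg/kg) and atropine (1 mg/kg); animals kept at 37 °C. Perfusate sampled every 5 min from 5 to 30 min; absorption rate constant and Peff derived.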

Small intestine = assay: Effective permeability in Wistar rat small intestine assessed as absorption rate coefficient at 50 uM measured after 5 mins in every 5 min interval up to 30 mins; format: ADME, tissue-based
In short: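 Male Wistar rats fasted 2 h with water available, then anaesthetised with diazepam (1.67 mg/kg), ketamine (50 mg/kg) and atropine (1 mg/kg) and kept at 37°C on a heated surface. In situ intestinal perfusion. Perfusate sampled from 5 min at 5 min intervals up to 30 min. Absorption rate constant (Ka) and Peff derived.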

A-375 [34] = assay: Induction of apoptosis in human A375 cells assessed as inhibition of DNA synthesis after 24 hrs by BrdU staining-based ELISA; format: functional, cell-based
In short: (§5)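 Cells seeded at 25,000/well; compounds added 24 h after seeding at a range of concentrations and incubated 24 h. Cells fixed, then colorimetric BrdU-incorporation ELISA. Absorbance read at 370-492 nm over 3 intervals of 5 min. Mean of three separate experiments with triplicate samples.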

HeLa [35] = assay: Induction of apoptosis in human HeLa cells assessed as inhibition of DNA synthesis after 24 hrs by BrdU staining-based ELISA; format: functional, cell-based; in short: as §5
MDA-MB-231 [36] = assay: Induction of apoptosis in human MDA-MB-231 cells assessed as inhibition of DNA synthesis after 24 hrs by BrdU staining-based ELISA; format: functional, cell-based; in short: as §5

SMILES	IC50 (HeLa [1]) [nM]	IC50 [2] [nM]	IC50 (A-375 [3]) [nM]	IC50 (Jurkat) [nM]	IC50 (MDA-MB-231 [4]) [nM]	Activity (Caco-2 [5]) [%]	Activity (Caco-2 [6]) [%]	Activity (Caco-2 [7]) [%]	Activity (Caco-2 [8]) [%]	Activity (Caco-2 [9]) [%]	Activity (Caco-2 [10]) [%]	Activity (A-375 [21])	Activity (HeLa [22])	Activity (MDA-MB-231 [23])	Activity (A-375 [24])	Activity (HeLa [25])	Activity (MDA-MB-231 [26])	Papp A→B at 50 µM [27] [×10⁻⁶ cm/s]	Papp at 5 min, 50 µM [33] [×10⁻⁶ cm/s]	Ka (Small intestine) [h⁻¹]	further results
CC[C@@]1(O)C(=O)OCc2c1cc1n(c2=O)Cc2cc3c4c(ccc3nc2-1)OCOC4	345	104	186	124	476	61.56	47.78	57	37.04	11.8	8.16	Active	Active	Active	Active	inactive	Active	10	93.8	3.78	Activity (Caco-2 [11]): 3.56%; Activity (Caco-2 [12]): 3.68%; Activity (Caco-2 [13]): 24.72%; Activity (Caco-2 [14]): 42.88%; Activity (Caco-2 [15]): 33.54%; Activity (Caco-2 [16]): 56.08%; Activity (Caco-2 [17]): 1.92%; Activity (Caco-2 [18]): 1.18%; Activity (Caco-2 [19]): 5.9%; Activity (Caco-2 [20]): 3.2%; Papp B→A at 50 µM [28]: 9.84 ×10⁻⁶ cm/s; Papp A→B at 50 µM [29]: 8.05 ×10⁻⁶ cm/s; Papp B→A at 50 µM [30]: 9.73 ×10⁻⁶ cm/s; permeability [31]: permeable; permeability [32]: permeable; Activity (Homo sapiens): inactive
CC[C@@]1(O)C(=O)OCc2c1cc1n(c2=O)Cc2cc3ccccc3nc2-1 [CAMPTOTHECIN]	420	131	187	110	342	83.26	81.62	51.12	36.98	15.22	1.64	Active	Active	Active	Active	inactive	Active	7.88	74.8	3.02	Activity (Caco-2 [11]): 3.18%; Activity (Caco-2 [12]): 4.1%; Activity (Caco-2 [13]): 1.4%; Activity (Caco-2 [14]): 13.7%; Activity (Caco-2 [15]): 41.38%; Activity (Caco-2 [16]): 56.16%; Activity (Caco-2 [17]): 0.12%; Activity (Caco-2 [18]): 3.04%; Activity (Caco-2 [19]): 4.32%; Activity (Caco-2 [20]): 2.76%; permeability [31]: permeable; permeability [32]: permeable
COCCc1ccc(OCC(O)CNC(C)C)cc1 (centres undefined) [METOPROLOL]	–	–	–	–	–	–	–	–	–	–	–	–	–	–	–	–	–	23	55.3	2.3	–
CC[C@@]1(O)C(=O)OCc2c1cc1n(c2=O)Cc2cc3c([N+](=O)[O-])cccc3nc2-1 [RUBITECAN]	343	–	138	128	479	–	–	–	–	–	–	Active	Active	Active	Active	inactive	Active	–	–	–	inhibition (A-375 [34]): Dose-dependent effect; inhibition (HeLa [35]): Dose-dependent effect; inhibition (MDA-MB-231 [36]): Dose-dependent effect
